Screens (PubChem)
An excerpt weighted towards active compounds, which were near 4.6% of everything screened.
OX1R antag-1: antagonists of human orexin 1 receptor (OX1R); inhibition, % at 6.6 µM; 330,000 tested, 1.8% active; OX1R-expressing cells, FRET antagonist read-out; O43613; AID 485270; in the data active means inhibition mostly above about 38%, no sharp cut-off; inactive means mostly below about 40%
Target sequence (O43613 whole entry, looked up): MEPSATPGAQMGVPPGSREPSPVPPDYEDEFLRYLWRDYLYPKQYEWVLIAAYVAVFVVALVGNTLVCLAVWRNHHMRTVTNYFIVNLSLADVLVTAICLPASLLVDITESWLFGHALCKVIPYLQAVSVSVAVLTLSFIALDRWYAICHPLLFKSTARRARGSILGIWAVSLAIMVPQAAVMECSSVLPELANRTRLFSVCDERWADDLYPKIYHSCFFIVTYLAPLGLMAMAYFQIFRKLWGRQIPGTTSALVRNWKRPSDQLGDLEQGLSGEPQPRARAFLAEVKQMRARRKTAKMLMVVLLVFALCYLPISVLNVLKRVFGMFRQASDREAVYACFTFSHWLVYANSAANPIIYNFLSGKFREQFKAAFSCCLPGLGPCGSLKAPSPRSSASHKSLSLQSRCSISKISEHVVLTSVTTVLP
GPR7 antagonist: antagonists of human GPR7 (neuropeptides B/W receptor 1) | P48145 | GPR7-expressing cells, fluorescence antagonist assay | 290,000 tested, 1.1% active | inhibition, % at 4.4 µM; in the data active means inhibition above about 16%, passing the limit was not always enough;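 further: cells stimulated with the agonist NPW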
TAAR1 ag: agonists of human TAAR1; CHO RD-HGA16 TAAR1, Fluo-8 calcium fluorescence; vehicle wells 0%, saturating PEA agonist 100%; AID 624467; Q96RJ0; activation, % at 3 µM; 360,000 tested, 0.99% active;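 active means activation above the mean activation of all test compounds in the run plus 3 SD, cut at about 38% in these data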
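test system = CHO RD-HGA16 cells carrying human TAAR1 plus Gα16 | schedule = 17-24 h seeding, 75 min 37 °C dye, 30 min RT | compound dosing = 3 µM single concentration | control set = DMSO and PEA EC100 | replicates = n 1 | signal = Fluo-8 fluorescence, 5 s baseline then 140 s kinetic read | measure = percent activation vs PEA EC100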
CHO parental Ca: counter-screen for OX1R antagonists: effect in parental CHO cells; parental CHO-K1, ATP-induced calcium, Fluo-8 fluorescence; inhibition, % at 5.6 µM; 330,000 tested, 0.63% active;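 active means inhibition above that plate's mean sample inhibition plus 3 SD, cut at about 26% in these data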
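Assay system: parental CHO cells; Read-out basis: percent inhibition of ATP-evoked calcium rise, normalized to controls; Benchmarks: ATP and no-ATP DMSO wells; Compound dosing: single nominal dose of 5.6 µM per compound; Signal: Fluo-8 calcium dye fluorescence; Also added: ATP as calcium-mobilizing challenge; Repeats: singlicate.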
TAAR1 antag: human TAAR1 antagonism; Q96RJ0; CHO RD-HGA16 TAAR1, Fluo-8 calcium fluorescence, antagonist; inhibition, % at 3 µM; 360,000 tested, 1.5% active; AID 624466;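 active means inhibition above a per-plate cutoff, the mean inhibition of test compounds on that plate plus 3 SD, cut at about 49% in these data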
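Test system – hTAAR1-expressing CHO RD-HGA16 cells, Gα16-coupled · Reagent – β-PEA at EC80 concentration, post-compound challenge · Compound dosing – 3 µM, single point · Timing – 140 s kinetic read after compound, 140 s after agonist · Detection – Fluo-8 intracellular calcium dye fluorescence, real-time kinetic reads · Control set – DMSO and EC80 PEA controls · Repeats – n of 1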
OX1R antag-2: antagonists of human orexin 1 receptor; O43613; CHO/OX1R cells, Fluo-8 calcium fluorescence, orexin A; inhibition, % at 5 µM; 330,000 tested, 0.43% active; AID 434989;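 active means inhibition above its plate's threshold, mean inhibition of all tested compounds on the plate plus 3 SD, cut at about 37% in these data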
TAAR1 ag conf: human TAAR1 agonism, confirmed; activation, % at 3 µM; AID 651783; 2,400 tested, 82% active; CHO RD-HGA16 TAAR1, Fluo-8 calcium fluorescence; scaled: DMSO 0%, maximal phenethylamine 100%; shares compounds with TAAR1 ag;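 active means activation above a cutoff set at the run's mean compound activation plus 3 SD, cut at about 39% in these data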
Ga16 ag counter: counter-screen for TAAR1 agonists: nonselective agonists in parental cells; CHO-Ga16 parental, Fluo-8 calcium fluorescence; normalized to maximal ATP response, DMSO zero; AID 651787; 2,400 tested, 50% active; shares compounds with TAAR1 ag; activation, % at 3 µM;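 active means activation above the run cutoff, the mean activation over all tested wells plus 3 SD, cut at about 12% in these data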
TAAR1 desensitize: counter-screen for human TAAR1 agonists: agonists that desensitize TAAR1. inhibition, % at 3 µM. shares compounds with TAAR1 ag. 2,400 tested, 46% active. CHO RD-HGA16 hTAAR1, Fluo-8 calcium, beta-PEA response inhibition;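 active means inhibition above the run cutoff, the mean inhibition of all test compounds plus 3 SD, cut at about 49% in these data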;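 further: beta-PEA stimulus applied at its EC80; loss of beta-PEA calcium signal after compound pretreatment read as receptor desensitization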
Ga16 antag count: nonselective Ga16 antagonism, counter-screen | shares compounds with TAAR1 ag | CHO-Ga16 ATP-induced calcium, Fluo-8 fluorescence | inhibition, % at 3 µM | 2,400 tested, 39% active | AID 651952;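 active means inhibition above the plate's mean compound inhibition plus 3 SD, computed per plate, cut at about 22% in these data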
Hits are given with their value; n = inactive; x = not tested or not shown.

SMILES | OX1R antag-1 | GPR7 antagonist | TAAR1 ag | CHO parental Ca | TAAR1 antag | OX1R antag-2 | TAAR1 ag conf | Ga16 ag counter | TAAR1 desensitize | Ga16 antag count
S=C(Nc1cc(Cl)cc(Cl)c1)NC1CCN(Cc2ccccc2)CC1 | x | n | 64 | x | n | x | 58 | 32 | 53 | 46
O=C(O)CCCNc1ccc(S(=O)(=O)N2CCCCC2)cc1 | n | n | n | n | n | n | x | x | x | x
C#CCn1c(=NC(=O)CN2C(=O)CCC2=O)sc2cccc(OC)c21 | n | n | n | n | n | n | x | x | x | x
CCOC(=O)c1ccc(N2CN(CCc3ccccc3)CNC2=S)cc1 | n | n | x | n | x | n | x | n | x | n
COc1cccc(C(=O)NCC(=O)N/N=C/c2c(C)[nH]c3ccccc23)c1 | n | n | n | n | n | n | x | x | x | x
CSCC[C@H](NC(=O)COc1ccc(Cl)cc1)C(=O)N1CCC2(CC1)NCCc1[nH]cnc12 | n | n | 52 | n | n | n | n | n | n | n
O=c1oc2ccccc2c(NCCc2ccccc2)c1[N+](=O)[O-] | n | n | 63 | n | n | n | 70 | n | n | n
CNc1nc(N)c([N+](=O)[O-])c(Nc2ccccc2OC)n1 | 44 | n | 56 | n | n | n | 80 | 13 | n | n
CCOc1ccc(N=Cc2ccc3ccccc3c2)cc1 | n | n | n | n | n | n | x | x | x | x
COc1ccc(C23CC4CC(CC(C4)C2)C3)cc1C(=O)NCCN(C)C | n | n | 46 | n | n | n | 54 | 21 | n | n
CCN(c1ccccc1)S(=O)(=O)c1cc(C(=O)NCc2ccco2)ccc1C | n | x | n | n | n | n | x | x | x | x
COc1ccccc1C(=O)NC(=S)NNC(=O)c1sc2ccccc2c1Cl | n | n | 117 | n | 74 | n | 166 | 124 | 106 | 87
CCOc1ccc(-c2c(C(=O)N/N=C(\C)c3cccs3)nnn2-c2nonc2N)cc1 | n | n | 85.3 | n | n | n | 98.4 | 63.3 | n | n
C/C(=N\Nc1ncnc2sc(C)c(C)c12)c1ccccn1 | n | n | 135 | 79 | 104 | 90 | 95 | 95 | 84 | 86
Cc1ccc(OC(C)C(=O)Nc2ccc(S(=O)(=O)N3CCOCC3)cc2)cc1 (stereo not given) | n | n | 66 | n | n | n | 77 | 51 | n | 33
CC(C)(C)C(=O)N1N=C(c2ccc(NS(C)(=O)=O)cc2)CC1c1cccs1 (stereo not given) | n | n | n | n | n | n | x | x | x | x
O=C(N[C@H](C(=O)N1CCC[C@H]1C(=O)NCCc1ccccc1Cl)c1ccccc1)C1CC1 | x | x | n | x | n | x | x | x | x | x
Cc1cc(C)nc(N2CCCC(C(=O)NCCc3ccccc3F)C2)n1 (stereo not given) | n | n | 45 | n | n | n | 76 | n | n | n
Cn1c(NC(=O)c2cccc(Cn3cc(Cl)cn3)c2)nc2ccccc21 | n | n | n | n | n | n | x | x | x | x
O=C(CCN1CCC(c2ccccc2)C1)c1cccs1 (stereo not given) | n | n | 100 | n | 92 | n | 100 | n | 95 | n
COc1ccc(CCNC(=O)CCOc2ccc(C)cc2)cc1OC | n | n | n | n | n | n | x | x | x | x
Cc1c(CNCCc2ccccc2Cl)c(C(=O)O)c(C)n1-c1ccccc1 | n | n | 90 | n | 65 | n | 92 | 25 | 74 | n
COc1cc(/C=C/C(=O)OCC(=O)Nc2ccc([N+](=O)[O-])cc2)ccc1O | n | n | 72 | n | n | n | 77 | 43 | 58 | 39
